Test results from ChEMBL document CHEMBL6078633, “Covalent Inhibitors of S100A4 Block the Formation of a Pro-Metastasis Non-Muscle Myosin 2A Complex” (J Med Chem, 2024).
Calls of active or inactive are those of the source. The rule behind the calls is not given here.

Legend:
[1] = Inhibition of S100A4-NMII interaction (unknown origin) by HTRF analysis; design: species or system Homo sapiens
Outline: (§1)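 TR-FRET peptide-displacement assays run in parallel: S100A4 with MPN (NMII-mimicking) peptide, and S100A11 with AnII-mimicking peptide, both with 1 mM calcium. IC50 fitted from percentage inhibition against solvent controls.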

Homo sapiens = species: Homo sapiens; test: Inhibition of S100A11-AN2 interaction (unknown origin) by HTRF analysis
Outline: as §1, with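 “calcium. Duplicate dose-response in two independent experiments; top concentration 100 μM or 48.75 μM depending on series.” for “calcium.”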

HEK293 [2] = test: Inhibition of wild type C-terminal halo-tagged S100A4-nanoluc-fused NMII interaction (unknown origin) expressed in HEK293 cells using nano-glo as substrate incubated for 24 hrs by Nano-bret assay; assay type: cell-based; details: Homo sapiens
HEK293 [3] = test: Inhibition of C-terminal halo-tagged S100A4 C81S mutant-nanoluc-fused NMII interaction (unknown origin) expressed in HEK293 cells using nano-glo as substrate incubated for 24 hrs by Nano-bret assay; assay type: cell-based; details: Homo sapiens
Outline: (§2)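 S100A4 wild-type or C81S construct co-expressed with NMII fusion in HEK293 cells, run in parallel. Inhibitors given at a single 30 μM for 24 h with HaloTag 618 ligand in phenol-red-free 4% serum medium. NanoGlo substrate added. Background-corrected 618/460 nm BRET ratio compared with DMSO-treated cells.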

HEK293 [4] = test: Inhibition of C-terminal halo-tagged S100A4 C81S mutant-nanoluc-fused NMII interaction (unknown origin) expressed in HEK293 cells using nano-glo as substrate incubated for 24 hrs by Nano-bret assay relative to control; assay type: cell-based; details: Homo sapiens, dose or concentration not given here; outline: as §2
[5] = Aqueous solubility of compound in PBS buffer at pH 7.4; assay type: physicochemical
Outline: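 Aqueous solubility measured in PBS pH 7.4 by an outside contract laboratory.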

[6] = Permeability of compound in MDCK-MDR1 cells; assay type: ADME, cell-based, Canis lupus familiaris; details: dog
Outline: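 Permeability and P-gp efflux measured by transit across MDCK-MDR1 cell monolayers by an outside contract laboratory.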

HeLa = test: Inhibition of cell migration in human HeLa cells assessed as reduction in wound healing at 8 uM incubated for 36 hrs by incucyte live-cell imager; assay type: functional, cell-based
Outline: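 HeLa or A549 cells seeded in collagen-coated 96-well plates to near confluency. Monolayer scratched, then medium replaced with medium containing various inhibitor concentrations. Plates imaged every 2 h for 36 h in an Incucyte. Wound area measured with an image-analysis wound healing tool.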

Protein S100-A4 = Protein S100-A4 (Homo sapiens, UniProt P26447); test: Inhibition of S100A4 (unknown origin) in presence of GSH by HTRF analysis
Protein S100-A4, sequence (P26447 whole entry): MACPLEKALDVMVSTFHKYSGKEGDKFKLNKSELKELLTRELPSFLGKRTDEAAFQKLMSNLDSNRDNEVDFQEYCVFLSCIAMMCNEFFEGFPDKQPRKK

Compound: CN1CCCC(NC(=O)[C@H]2C[C@H](c3ccccc3)CN2C(=O)CCl)C1=O (some centres not stated)
- IC50 [1]: < 1000 nM
- inhibition (Homo sapiens): inactive

Compound: O=C(NC1CCCc2ccccc21)[C@H]1C[C@H](c2ccccc2)CN1C(=O)CCl (some centres not stated)
- inhibition (HEK293 [2]): Active
- inhibition (HEK293 [3]): Active
- inhibition (Homo sapiens): inactive
- inhibition (HEK293 [4]): < 60%
- solubility [5]: soluble
- permeability [6]: Permeable
- inhibition (HeLa): Active

Compound: N#CCc1ccc(NC(=O)[C@H]2C[C@H](c3ccccc3)CN2C(=O)CCl)cc1
- IC50 [1]: < 1000 nM
- inhibition (Homo sapiens): inactive

Compound: COc1cccc(N2CC(NC(=O)[C@H]3C[C@H](c4ccccc4)CN3C(=O)CCl)CC2=O)c1 (some centres not stated)
- IC50 [1]: < 1000 nM
- inhibition (Homo sapiens): inactive

Compound: Cc1ccc(S(=O)(=O)/C=C/C#N)cc1
- IC50 (Protein S100-A4): > 20000 nM

Compound: O=C1Nc2ccccc2C1NC(=O)[C@H]1C[C@H](c2ccccc2)CN1C(=O)CCl (some centres not stated)
- IC50 [1]: < 1000 nM
- inhibition (Homo sapiens): inactive

Compound: O=C(Nc1cccc(Cl)c1)[C@H]1C[C@H](c2ccccc2)CN1C(=O)CCl
- inhibition (HEK293 [2]): Active
- inhibition (HEK293 [3]): Active
- IC50 [1]: 2900 nM
- IC50 (Protein S100-A4): 4620 nM
- inhibition (HEK293 [4]): < 60%
- inhibition (HeLa): Active
